Laboratory results published in ChEMBL document CHEMBL4689842, “EUbOPEN Chemogenomics Library wave 1” (2021).

How the values were obtained:
HEK-293T = experiment: Incucyte cell viability with HEK293T; type: toxicity, cell-based; settings: human, 10 µM, compound concentration 10 uM; note: filed as whole numbers so only -1 and 0 and 1 occur
U2OS = experiment: Multiplex assay against U2OS; type: toxicity, cell-based; settings: human
Outline: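 Live cells carried four stains from seeding: Hoechst33342, BioTracker Green Microtubule Cytoskeleton Dye, MitoTracker Red and Annexin V Alexa Fluor 680. They were imaged on a CQ1 microscope at 37°C and 5% CO2 after compound addition. Using CellPathfinder machine-learning gating, cells were split into Hoechst high-intensity objects or normal cells, normal cells into healthy, pyknosed or fragmented nuclei, and pyknosed cells into mitotic or apoptotic; tubulin, mitochondrial-mass and membrane-permeability phenotypes are per cents of healthy-nucleus cells.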

[1] = 12 h, 1 µM, compound concentration 1 uM, replicate 1
[2] = 12 h, 1 µM, compound concentration 1 uM, replicate 2
[3] = 12 h, 10 µM, compound concentration 10 uM, replicate 1
[4] = 12 h, 10 µM, compound concentration 10 uM, replicate 2
[5] = 24 h, 1 µM, compound concentration 1 uM, replicate 1
[6] = 24 h, 1 µM, compound concentration 1 uM, replicate 2
[7] = 24 h, 10 µM, compound concentration 10 uM, replicate 1
[8] = 24 h, 10 µM, compound concentration 10 uM, replicate 2
[9] = 48 h, 1 µM, compound concentration 1 uM, replicate 1
[10] = 48 h, 1 µM, compound concentration 1 uM, replicate 2
[11] = 48 h, 10 µM, compound concentration 10 uM, replicate 1
[12] = 48 h, 10 µM, compound concentration 10 uM, replicate 2

N#Cc1cccc(C(=O)Nc2cc(-c3ccccc3)nn2-c2ccccc2)c1
Growth Rate (HEK-293T; 0 h, replicate number 1, timepoint 0 hours): 0
Growth Rate (HEK-293T; 6 h, replicate number 1, timepoint 6 hours): 0
Growth Rate (HEK-293T; 12 h, replicate number 1, timepoint 12 hours): 0
Growth Rate (HEK-293T; 18 h, replicate number 1, timepoint 18 hours): 0
Growth Rate (HEK-293T; 24 h, replicate number 1, timepoint 24 hours): 0
Population Apoptotic (%) (U2OS; [1]): 33%
Population Fragmented Nuclei (%) (U2OS; [1]): 14%
Population Healthy Nuclei (%) (U2OS; [1]): 73%
Population Hoechst High Intensity Objects (%) (U2OS; [1]): 9%
Population Membrane Permeable-Phenotype (%) (U2OS; [1]): 2%
Population Mitotic Cells (%) (U2OS; [1]): 66%
Population Normal (%) (U2OS; [1]): 90%
Population Pyknosed Nuclei (%) (U2OS; [1]): 12%
Population Tubulin-Different-Phenotype (%) (U2OS; [1]): 13%
Total Cell Count (U2OS; [1]): 109
Population Apoptotic (%) (U2OS; [2]): 16%
Population Fragmented Nuclei (%) (U2OS; [2]): 5%
Population Healthy Nuclei (%) (U2OS; [2]): 84%
Population Hoechst High Intensity Objects (%) (U2OS; [2]): 3%
Population Membrane Permeable-Phenotype (%) (U2OS; [2]): 6%
Population Mitochondria Different-Phenotype (%) (U2OS; [2]): 8%
Population Mitotic Cells (%) (U2OS; [2]): 83%
Population Normal (%) (U2OS; [2]): 96%
Population Pyknosed Nuclei (%) (U2OS; [2]): 10%
Population Tubulin-Different-Phenotype (%) (U2OS; [2]): 16%
Total Cell Count (U2OS; [2]): 59
Population Apoptotic (%) (U2OS; [3]): 50%
Population Fragmented Nuclei (%) (U2OS; [3]): 14%
Population Healthy Nuclei (%) (U2OS; [3]): 69%
Population Hoechst High Intensity Objects (%) (U2OS; [3]): 6%
Population Membrane Permeable-Phenotype (%) (U2OS; [3]): 22%
Population Mitochondria Different-Phenotype (%) (U2OS; [3]): 86%
Population Mitotic Cells (%) (U2OS; [3]): 50%
Population Normal (%) (U2OS; [3]): 93%
Population Pyknosed Nuclei (%) (U2OS; [3]): 15%
Population Tubulin-Different-Phenotype (%) (U2OS; [3]): 100%
Total Cell Count (U2OS; [3]): 121
Population Apoptotic (%) (U2OS; [4]): 45%
Population Fragmented Nuclei (%) (U2OS; [4]): 9%
Population Healthy Nuclei (%) (U2OS; [4]): 60%
Population Hoechst High Intensity Objects (%) (U2OS; [4]): 9%
Population Membrane Permeable-Phenotype (%) (U2OS; [4]): 15%
Population Mitochondria Different-Phenotype (%) (U2OS; [4]): 84%
Population Mitotic Cells (%) (U2OS; [4]): 55%
Population Normal (%) (U2OS; [4]): 90%
Population Pyknosed Nuclei (%) (U2OS; [4]): 30%
Population Tubulin-Different-Phenotype (%) (U2OS; [4]): 97%
Total Cell Count (U2OS; [4]): 72
Population Apoptotic (%) (U2OS; [5]): 23%
Population Fragmented Nuclei (%) (U2OS; [5]): 13%
Population Healthy Nuclei (%) (U2OS; [5]): 76%
Population Hoechst High Intensity Objects (%) (U2OS; [5]): 11%
Population Mitochondria Different-Phenotype (%) (U2OS; [5]): 5%
Population Mitotic Cells (%) (U2OS; [5]): 76%
Population Normal (%) (U2OS; [5]): 88%
Population Tubulin-Different-Phenotype (%) (U2OS; [5]): 3%
Total Cell Count (U2OS; [5]): 137
Population Apoptotic (%) (U2OS; [6]): 14%
Population Fragmented Nuclei (%) (U2OS; [6]): 3%
Population Healthy Nuclei (%) (U2OS; [6]): 86%
Population Hoechst High Intensity Objects (%) (U2OS; [6]): 4%
Population Membrane Permeable-Phenotype (%) (U2OS; [6]): 1%
Population Mitochondria Different-Phenotype (%) (U2OS; [6]): 8%
Population Mitotic Cells (%) (U2OS; [6]): 85%
Population Normal (%) (U2OS; [6]): 95%
Population Pyknosed Nuclei (%) (U2OS; [6]): 10%
Population Tubulin-Different-Phenotype (%) (U2OS; [6]): 7%
Total Cell Count (U2OS; [6]): 68
Population Apoptotic (%) (U2OS; [7]): 35%
Population Fragmented Nuclei (%) (U2OS; [7]): 19%
Population Healthy Nuclei (%) (U2OS; [7]): 55%
Population Hoechst High Intensity Objects (%) (U2OS; [7]): 8%
Population Membrane Permeable-Phenotype (%) (U2OS; [7]): 33%
Population Mitochondria Different-Phenotype (%) (U2OS; [7]): 78%
Population Mitotic Cells (%) (U2OS; [7]): 64%
Population Normal (%) (U2OS; [7]): 91%
Population Pyknosed Nuclei (%) (U2OS; [7]): 25%
Population Tubulin-Different-Phenotype (%) (U2OS; [7]): 98%
Total Cell Count (U2OS; [7]): 119
Population Apoptotic (%) (U2OS; [8]): 42%
Population Fragmented Nuclei (%) (U2OS; [8]): 9%
Population Healthy Nuclei (%) (U2OS; [8]): 67%
Population Hoechst High Intensity Objects (%) (U2OS; [8]): 6%
Population Membrane Permeable-Phenotype (%) (U2OS; [8]): 30%
Population Mitochondria Different-Phenotype (%) (U2OS; [8]): 71%
Population Mitotic Cells (%) (U2OS; [8]): 57%
Population Normal (%) (U2OS; [8]): 93%
Population Pyknosed Nuclei (%) (U2OS; [8]): 22%
Population Tubulin-Different-Phenotype (%) (U2OS; [8]): 95%
Total Cell Count (U2OS; [8]): 66
Population Apoptotic (%) (U2OS; [9]): 38%
Population Fragmented Nuclei (%) (U2OS; [9]): 10%
Population Healthy Nuclei (%) (U2OS; [9]): 82%
Population Hoechst High Intensity Objects (%) (U2OS; [9]): 5%
Population Membrane Permeable-Phenotype (%) (U2OS; [9]): 2%
Population Mitochondria Different-Phenotype (%) (U2OS; [9]): 2%
Population Mitotic Cells (%) (U2OS; [9]): 61%
Population Normal (%) (U2OS; [9]): 94%
Population Pyknosed Nuclei (%) (U2OS; [9]): 7%
Population Tubulin-Different-Phenotype (%) (U2OS; [9]): 4%
Total Cell Count (U2OS; [9]): 190
Population Apoptotic (%) (U2OS; [10]): 20%
Population Fragmented Nuclei (%) (U2OS; [10]): 3%
Population Healthy Nuclei (%) (U2OS; [10]): 86%
Population Hoechst High Intensity Objects (%) (U2OS; [10]): 4%
Population Membrane Permeable-Phenotype (%) (U2OS; [10]): 4%
Population Mitochondria Different-Phenotype (%) (U2OS; [10]): 13%
Population Mitotic Cells (%) (U2OS; [10]): 80%
Population Normal (%) (U2OS; [10]): 95%
Population Pyknosed Nuclei (%) (U2OS; [10]): 10%
Population Tubulin-Different-Phenotype (%) (U2OS; [10]): 9%
Total Cell Count (U2OS; [10]): 98
Population Apoptotic (%) (U2OS; [11]): 59%
Population Fragmented Nuclei (%) (U2OS; [11]): 17%
Population Healthy Nuclei (%) (U2OS; [11]): 58%
Population Hoechst High Intensity Objects (%) (U2OS; [11]): 10%
Population Membrane Permeable-Phenotype (%) (U2OS; [11]): 32%
Population Mitochondria Different-Phenotype (%) (U2OS; [11]): 67%
Population Mitotic Cells (%) (U2OS; [11]): 40%
Population Normal (%) (U2OS; [11]): 89%
Population Pyknosed Nuclei (%) (U2OS; [11]): 24%
Population Tubulin-Different-Phenotype (%) (U2OS; [11]): 100%
Total Cell Count (U2OS; [11]): 123
Population Apoptotic (%) (U2OS; [12]): 55%
Population Fragmented Nuclei (%) (U2OS; [12]): 13%
Population Healthy Nuclei (%) (U2OS; [12]): 60%
Population Hoechst High Intensity Objects (%) (U2OS; [12]): 11%
Population Membrane Permeable-Phenotype (%) (U2OS; [12]): 52%
Population Mitochondria Different-Phenotype (%) (U2OS; [12]): 42%
Population Mitotic Cells (%) (U2OS; [12]): 44%
Population Normal (%) (U2OS; [12]): 88%
Population Pyknosed Nuclei (%) (U2OS; [12]): 26%
Population Tubulin-Different-Phenotype (%) (U2OS; [12]): 97%
Total Cell Count (U2OS; [12]): 78
